High-throughput results from PubChem.
KCNK3 block = human KCNK3 channel inhibition, primary screen; CHO-KCNK3 thallium flux, FluxOR fluorescence; active compounds read low; O14649; B-score at 10 µM; AID 602410; actives 0.84% (n = 340,000);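 active = B-score under library mean minus 4 SD, starting fluorescence ratio at most library mean plus 5 SD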;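 note: more negative B-score means stronger inhibition of thallium flux through KCNK3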
KCNK9 inh = blocks the human KCNK9 two-pore domain potassium channel | Q9NPC2 | HEK293 KCNK9, FluxOR thallium flux fluorescence; active compounds read low | B-score at 10 µM | actives 1.2% (n = 310,000) | AID 488922;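 active = ratio B-score over 3 SD below the library mean, with starting fluorescence within 5 SD of its mean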;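 note: negative B-score means less thallium flux so channel inhibition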
KCNQ1 act = human KCNQ1 channel potentiation or activation. P51787. CHO-K1 KCNQ1, thallium flux FluxOR fluorescence; active compounds read high. B-score at 10 µM. actives 0.35% (n = 310,000);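 active = fluorescence ratio B-score, a plate-corrected score, at least three library SD, with initial intensity B-score within 5 SD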
Target sequence (P51787 whole entry, looked up): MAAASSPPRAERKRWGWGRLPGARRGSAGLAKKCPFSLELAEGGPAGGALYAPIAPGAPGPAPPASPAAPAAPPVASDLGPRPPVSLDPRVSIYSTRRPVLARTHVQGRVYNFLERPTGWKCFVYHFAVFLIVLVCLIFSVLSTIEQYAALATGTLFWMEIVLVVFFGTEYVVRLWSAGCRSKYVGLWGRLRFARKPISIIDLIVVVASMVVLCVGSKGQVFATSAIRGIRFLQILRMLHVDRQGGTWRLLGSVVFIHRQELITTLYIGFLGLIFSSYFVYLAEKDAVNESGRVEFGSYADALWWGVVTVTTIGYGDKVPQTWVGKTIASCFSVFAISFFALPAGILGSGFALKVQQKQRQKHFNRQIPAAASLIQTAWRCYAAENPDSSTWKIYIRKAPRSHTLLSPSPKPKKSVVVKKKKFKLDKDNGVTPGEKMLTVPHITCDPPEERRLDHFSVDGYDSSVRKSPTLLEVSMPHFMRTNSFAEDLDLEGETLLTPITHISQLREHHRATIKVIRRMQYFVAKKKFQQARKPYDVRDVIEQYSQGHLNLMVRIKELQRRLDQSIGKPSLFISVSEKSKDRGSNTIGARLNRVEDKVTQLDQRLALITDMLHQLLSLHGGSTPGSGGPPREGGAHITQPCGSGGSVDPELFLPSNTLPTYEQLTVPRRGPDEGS
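Assay system: stable KCNQ1 CHO-K1 line; medium: assay buffer, equal DMSO in all wells; timing: 90 min dye loading and 20 min compound exposure, both at room temperature; technique: kinetic FluxOR thallium fluorescence, 10-s 1-Hz baseline, 110-s post-stimulus read; read-out basis: B score of baseline-normalized fluorescence ratio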
hERG protect = hERG (human) protection from proarrhythmic block; Q12809; CHO-hERG, FluxOR thallium flux, dofetilide IC70 present; activation (rescue from dofetilide block), less the hit threshold, % at 10 µM; actives 0.51% (n = 310,000); AID 1511;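 active = activation above the mean of controls blocked by dofetilide plus 5 SD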;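 note: thallium influx through hERG after potassium depolarization seen as dye fluorescence rise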
KCNQ1 block = inhibitors of human KCNQ1 potassium channel; CHO-K1 KCNQ1, FluxOR thallium flux fluorescence; active compounds read high; B-score at 10 µM; actives 1.3% (n = 310,000); AID 2642;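 active = compounds whose thallium flux B-score, printed positive for inhibition, exceeds three library SD while starting fluorescence stays within three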;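 note: channel opened by potassium depolarization with thallium stimulus after 20 min compound exposure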
KCNK9 inh conf = human KCNK9 inhibitor confirmation | shares compounds with KCNK9 inh | HEK293 KCNK9 cells, FluxOR thallium flux fluorescence | inhibition, % at 10 µM | actives 43% (n = 4,900) | AID 492992;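 active = thallium signal inhibited by more than 5 SD of the compound-free buffer control wells, on both duplicate plates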;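 note: 0% = assay buffer control wells without compound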
Kir2-1 spec = selectivity of KCNK9 modulators against mouse Kir2.1; Kir2.1 cells, FluxOR thallium flux fluorescence; shares compounds with KCNK9 inh; actives 4% (n = 4,900); inhibition, % at 10 µM; AID 492993;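 active = thallium signal drop more than 5 SD beyond the mean of the no-compound control wells, seen in both duplicate plates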;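 note: signal is fluorescence rise after thallium addition divided by baseline fluorescence; plate controls were assay buffer only for no effect and full block by chlorpromazine control for full effect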
HEK293 Tl ctr = second counter-screen for KCNK9 modulators: effect in non-induced cells | shares compounds with KCNK9 inh | non-induced KCNK9-HEK293, FluxOR thallium flux | inhibition, % at 10 µM | actives 40% (n = 4,900) | AID 492997;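 active = thallium signal drop beyond 5 SD of the untreated control mean, on both duplicate plates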;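 note: plate controls were buffer only IC0 wells for no effect and SID17386958 at its maximal inhibitory level for full effect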
* marks the source's active call; other numbers are inactive results; i = inactive; . = not tested or not shown. A selection: hits, their analogues and other compounds. The true share with any hit is near 3.1%.

SMILES	KCNK3 block	KCNK9 inh	KCNQ1 act	hERG protect	KCNQ1 block	KCNK9 inh conf	Kir2-1 spec	HEK293 Tl ctr
N#Cc1c(Cl)nc(N/N=C/c2ccccc2)c(Cl)c1Cl	i	i	i	-14	i	.	.	.
COc1cc(C)c(NC(=O)C(=S)NCc2ccccc2)cc1C	i	i	i	3	i	i	i	27%*
CC1CN(c2cc(-c3ccccc3)c3ccccc3n2)CC(C)O1 (stereo unspecified)	i	i	i	-7	i	i	i	i
COC(=O)c1cn(C(=O)c2ccc(C)cc2C)c2ccccc12	i	i	i	-12	i	i	i	32%*
Cc1ccc(C)c(N2CCN(C(=O)c3ccc(N4CCOCC4)c([N+](=O)[O-])c3)CC2)c1	i	i	i	-1	i	.	.	.
CSc1ccc(C(=O)C2CCCN(C(=O)c3nonc3C)C2)cc1 (stereo unspecified)	i	i	i	-5	i	i	i	i
O=C(OCC(=O)N1CCc2ccccc21)c1c2c(nc3ccccc13)CCCCC2	i	-13*	i	-3	i	52%*	i	34%*
O=c1cc(-c2ccccc2)nc2c(-c3ccccc3)c(C(F)(F)F)[nH]n12	i	i	13*	54*	i	i	i	i
CCOc1ccc(CCNC(=O)CSCc2ccc(C)cc2)cc1OCC	i	i	i	-4	i	i	i	i
N#Cc1cc(-c2ccccc2)cnc1Sc1ccc(Cl)cc1	i	i	i	-14	i	i	i	i
CCCSc1nc(=S)n(Cc2ccccc2)c(C)c1C(C)=O	i	-13*	i	-5	i	66%*	i	i
O=C(CN1C(=O)NC2(CCCC2)C1=O)c1ccc(Cl)s1	i	i	i	-12	i	.	.	.
CC(C)Oc1cccc(C(=O)NC(=S)Nc2cccc(C(F)(F)F)c2)c1	i	i	i	-7	i	.	.	.
COc1ccc(-c2c[n+]3c(n2-c2ccccc2)CCCCC3)cc1	i	i	i	-18	i	.	.	.
CC(C)[C@H](NC(=O)c1ccccc1Cl)C(=O)Nc1nc(-c2ccccn2)cs1	i	-9.3*	i	-8	i	42%*	i	34%*
O=C(NCc1ccccc1)c1cccc(NC(=O)C2CC2)c1	i	.	.	.	.	.	.	.
Cc1cc(C)c2cc(C(=O)N3CCC(Cc4ccccc4)CC3)[nH]c2c1	i	i	i	-13	i	i	i	i
COc1cc(/C=N/NC(=O)Nc2ccccc2)ccc1OC(C)=O	i	i	i	-7	i	.	.	.
CCC1(CC)NC(=O)N(CC(=O)Nc2ccc(C)cc2C)C1=O	i	.	.	.	.	.	.	.
O=C(c1cccs1)c1ccccc1Cc1cccs1	i	.	.	.	.	.	.	.
Nc1c(C(=O)N/N=C/c2cccnc2)oc2nc(-c3ccccc3)cc(-c3ccco3)c12	i	-11*	i	-14	6*	i	i	31%*
Cc1c(C#N)c2ccccc2n1CC(=O)O	i	i	i	-10	i	.	.	.
COc1cc(NC(=O)CSCC(=O)Nc2cc(OC)cc(OC)c2)cc(OC)c1	.	i	i	-6	i	.	.	.
COc1ccc(C(CNC(=O)c2cccc(S(=O)(=O)N(C)c3ccccc3)c2)N2CCCC2)cc1 (stereo unspecified)	i	.	.	.	.	.	.	.
CCCn1c(SCC(=O)N2c3ccccc3Sc3ccccc32)nc2c1c(=O)n(C)c(=O)n2C	i	i	i	-19	i	.	.	.
SMILES	KCNK3 block	KCNK9 inh	KCNQ1 act	hERG protect	KCNQ1 block	KCNK9 inh conf	Kir2-1 spec	HEK293 Tl ctr
C=CCNC(=O)c1c(CSc2ccc(Cl)cc2)noc1C(=O)NCc1ccccc1	i	i	i	-21	i	i	i	i
Cc1nn(CC(=O)NCc2ccco2)c(C)c1[N+](=O)[O-]	i	i	i	-10	i	.	.	.
Cc1ccc(C)c(Cn2nnc3c(=O)[nH]c(C4CCCN(C(=O)C5CCCCC5)C4)nc32)c1 (stereo unspecified)	i	-18*	i	-10	i	64%*	i	25%*
CCOc1ccc(CN(C)Cc2cc(=O)oc3cc(C)c(Cl)cc23)cc1	i	i	i	-2	i	.	.	.
CC1=NCCN1S(=O)(=O)c1c(C(C)C)cc(C(C)C)cc1C(C)C	i	-8.3*	i	-10	i	i	i	i
CN(C)N1C(=O)/C(=C/c2ccco2)SC1=Nc1ccccc1	i	i	i	-2	i	.	.	.
COc1ccc(C)cc1NC(=O)C(OC(=O)CNC(=O)c1ccc(Br)cc1)c1ccccc1 (stereo unspecified)	i	-10*	i	-7	i	36%*	i	38%*
O=c1cc(-c2ccccc2)nc(N2CCN(Cc3ccc4c(c3)OCO4)CC2)[nH]1	i	.	.	.	.	.	.	.
CN1CCN(C(=O)c2ccc(Cl)c(S(=O)(=O)N3CCCCCC3)c2)CC1	i	i	i	-17	i	.	.	.
O=C1NC2(CCCCCC2)C(=O)N1Cc1cccc([N+](=O)[O-])c1	i	i	i	-7	i	.	.	.
N/C(=N\OC(=O)c1cccc2ccccc12)c1ccncc1	i	i	i	-14	i	.	.	.
COc1ccc(C(c2nnnn2Cc2cccs2)N2CCN(c3ccccc3F)CC2)cc1 (stereo unspecified)	i	-12*	i	-5	i	28%*	i	38%*
N#Cc1c(SCc2ccc(Cl)cc2)sc(C(=O)c2ccccc2)c1N	i	-11*	i	-6	i	26%*	i	34%*
CCOc1ccccc1-c1cc(C(=O)N/N=C/c2cccnc2)c2ccccc2n1	i	i	i	-6	i	.	.	.
Clc1cccc2sc(N3CCN(c4ccccc4)CC3)nc12	i	-14*	i	-19	i	36%*	i	36%*
